Test results as given in ChEMBL document CHEMBL1122782, “Bulky amine analogues of ketoprofen: potent antiinflammatory agents” (J Med Chem, 1984).

Assays:
Rattus norvegicus [1] = assay: The mean increase in paw volume was compared between drug treated groups and placebo to calculate the percent inhibition in rats at 0.02 mmol/kg by carrageenan Edema Assay; 20-29; format: functional
Rattus norvegicus [2] = assay: The mean increase in paw volume was compared between drug treated groups and placebo to calculate the percent inhibition in rats at 0.02 mmol/kg by carrageenan Edema Assay; 0-19; format: functional
Rattus norvegicus [3] = assay: The mean increase in paw volume was compared between drug treated groups and placebo to calculate the percent inhibition in rats at 0.02 mmol/kg by carrageenan Edema Assay 0-19; format: functional
Rattus norvegicus [4] = assay: The percent inhibition was calculated from the average differences in hind paw volume between the adjuvant injected controls and the adjuvant-injected medicated rats at 0.08 mmol/kg; 90-99; format: functional
Rattus norvegicus [5] = assay: The mean increase in paw volume was compared between drug treated groups and placebo to calculate the percent inhibition in rats at 0.02 mmol/kg by carrageenan Edema Assay; 40-49; format: functional
Rattus norvegicus [6] = assay: Ulcerogenicity was measured in intestine during the 3 week adjuvant arthritis test, no of animals with ulcers out of animals tested at 0.16 mM/kg (67.4 mg) was reported; toxic; format: functional, organism-based
In short: (§1)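 Male Sprague-Dawley rats (200–230 g) were injected in the plantar tissue of one hind paw with 0.1 mL of 0.6% M. butyricum suspension in heavy mineral oil. Daily oral gavage began on the day of adjuvant injection and ran for the 21 days, with drug suspended in 1% gum tragacanth or a corn oil-water emulsion. At the end the rats were sacrificed and the small intestine and stomach were examined for ulcers. Results are given as animals with ulcers/animals tested.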

Rattus norvegicus [7] = assay: The mean increase in paw volume was compared between drug treated groups and placebo to calculate the percent inhibition in rats at 0.02 mmol/kg by carrageenan Edema Assay; 30-39; format: functional; details: Rattus norvegicus
Rattus norvegicus [8] = assay: Antiinflammatory efficacy is measured by the percent inhibition of paw volume during the 3 week adjuvant arthritis test at 0.005 mM/kg (2.11 mg); format: functional
In short: (§2)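 Male Sprague-Dawley rats (200–230 g) were used in groups of eight. Each received 0.1 mL of 0.6% M. butyricum in heavy mineral oil into the plantar tissue of one hind paw. Daily oral gavage in 1% gum tragacanth or corn oil-water emulsion began on the injection day and ran 21 days. Total hind paw volume was measured by mercury displacement, and inhibition was taken versus vehicle-treated adjuvant controls.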

Rattus norvegicus [9] = assay: Ulcerogenicity was measured in stomach during the 3 week adjuvant arthritis test, no of animals with ulcers out of 8 animals tested at 0.08 mM/kg (33.7 mg) was reported; format: functional; in short: as §1
Rattus norvegicus [10] = assay: Ulcerogenicity was measured in intestine during the 3 week adjuvant arthritis test, no of animals with ulcers out of 8 animals tested at 0.08 mM/kg (33.7 mg) was reported; format: functional
In short: (§3)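 In the 21-day adjuvant arthritis model, male Sprague-Dawley rats (200–230 g) received an M. butyricum mineral-oil suspension into one hind paw. They were dosed daily by gavage from the day of injection. At the end of the study the rats were killed, and the small intestines were examined for ulcers. Results are given as the number of ulcerated animals over the number tested.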

Rattus norvegicus [11] = assay: Ulcerogenicity was measured in stomach during the 3 week adjuvant arthritis test, no of animals with ulcers out of 4 animals tested at 0.02 mM/kg (8.43 mg) was reported; format: functional; in short: as §1
Rattus norvegicus [12] = species: Rattus norvegicus; assay: Compound was evaluated for highest non-ulcerogenic dose (less than 50% ulcer incidence); format: functional; details: read-out: ED50
In short: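 Taken from the 21-day adjuvant arthritis test in male Sprague-Dawley rats dosed orally each day from the day of adjuvant injection. Small intestines and stomachs were examined for ulceration at the end. The value is the highest dose giving less than 50% ulcer incidence.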

Rattus norvegicus [13] = assay: Antiinflammatory efficacy is measured by the weight gain in rats during the 3 week adjuvant arthritis test at 0.08 mM/kg (33.7 mg); format: functional
In short: (§4)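 Rats were adjuvant-injected (M. butyricum in mineral oil, one hind paw) or given a mineral-oil placebo. They were dosed by gavage daily for 21 days from the injection day, with vehicle only for both control groups, then weighed at the end. Weight gain % = (treated − adjuvant control)/(negative control − adjuvant control) × 100.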

Rattus norvegicus [14] = assay: Antiinflammatory efficacy is measured by the percent inhibition of paw volume during the 3 week adjuvant arthritis test at 0.08 mM/kg (33.7 mg); format: functional; in short: as §2
Rattus norvegicus [15] = assay: Antiinflammatory efficacy is measured by the weight gain in rats during the 3 week adjuvant arthritis test at 0.02 mM/kg (8.43 mg); format: functional; in short: as §4
Rattus norvegicus [16] = assay: Antiinflammatory efficacy is measured by the weight gain in rats during the 3 week adjuvant arthritis test at 0.005 mM/kg (2.11 mg); format: functional; in short: as §4
Rattus norvegicus [17] = assay: Ulcerogenicity was measured in intestine during the 3 week adjuvant arthritis test, no of animals with ulcers out of 4 animals tested at 0.02 mM/kg (8.43 mg) was reported; format: functional; in short: as §3
Rattus norvegicus [18] = assay: The percent inhibition was calculated from the average differences in hind paw volume between the adjuvant injected controls and the adjuvant-injected medicated rats at 0.08 mmol/kg; 80-89; format: functional
Rattus norvegicus [19] = assay: Antiinflammatory efficacy is measured by the percent inhibition of paw volume during the 3 week adjuvant arthritis test at 0.02 mM/kg (8.43 mg); format: functional; in short: as §2
Rattus norvegicus [20] = assay: The percent inhibition was calculated from the average differences in hind paw volume between the adjuvant injected controls and the adjuvant-injected medicated rats at 0.08 mmol/kg; 60-69; format: functional; details: Rattus norvegicus
Rattus norvegicus [21] = assay: The mean increase in paw volume was compared between drug treated groups and placebo to calculate the percent inhibition in rats at 0.08 mmol/kg by carrageenan Edema Assay; 40-49; format: functional
Rattus norvegicus [22] = assay: The mean increase in paw volume was compared between drug treated groups and placebo to calculate the percent inhibition in rats at 0.08 mmol/kg by carrageenan Edema Assay; 30-39; format: functional
Rattus norvegicus [23] = assay: The percent inhibition was calculated from the average differences in hind paw volume between the adjuvant injected controls and the adjuvant-injected medicated rats at 0.08 mmol/kg; 40-49; format: functional

Structure (SMILES): O=C(c1ccccc1)c1cccc(CCN2CCCCC2CC2CCCCC2)c1 (centres undefined)
- inhibition in vivo at 20 µmol/kg (Rattus norvegicus [1]): 20%

Structure (SMILES): CC(CN1CCCCC1CC1CCCCC1)c1cccc(C(=O)c2ccc(Cl)c(Cl)c2)c1 (centres undefined)
- inhibition in vivo at 20 µmol/kg (Rattus norvegicus [2]): 0%

Structure (SMILES): O=C(c1ccccc1)c1cccc(CCN2CCOCC2)c1
- inhibition in vivo at 20 µmol/kg (Rattus norvegicus [3]): 0%

Structure (SMILES): CC(CN1CCCCC1CC1CCCCC1)c1cccc(/C(=N\O)c2ccccc2)c1 (centres undefined)
- inhibition in vivo at 80 µmol/kg (Rattus norvegicus [4]): 90%
- inhibition in vivo at 20 µmol/kg (Rattus norvegicus [5]): 40%

Structure (SMILES): CC(CN1CCCCC1CC1CCCCC1)c1cccc(C(=O)c2ccc(F)cc2)c1 (centres undefined)
- Ulcerogenic index (Rattus norvegicus [6]): Toxic
- inhibition in vivo at 20 µmol/kg (Rattus norvegicus [7]): 30%
- Inhibition (Rattus norvegicus [8]): 61%
- Ulcerogenic index (Rattus norvegicus [9]): 1
- Ulcerogenic index (Rattus norvegicus [10]): 3
- Ulcerogenic index (Rattus norvegicus [11]): 0
- highest non-ulcerogenic dose (Rattus norvegicus [12]): 3 µmol/kg
- Weight gain (Rattus norvegicus [13]): 81%
- Inhibition (Rattus norvegicus [14]): 85%
- Weight gain (Rattus norvegicus [15]): 31%
- Weight gain (Rattus norvegicus [16]): 50%
- Ulcerogenic index (Rattus norvegicus [17]): 1
- inhibition in vivo at 80 µmol/kg (Rattus norvegicus [18]): 80%
- Inhibition (Rattus norvegicus [19]): 55%

Structure (SMILES): COc1ccc(C(=O)c2cccc(C(C)CN3CCCCC3CC3CCCCC3)c2)cc1 (centres undefined)
- inhibition in vivo at 80 µmol/kg (Rattus norvegicus [20]): 60%
- inhibition in vivo at 20 µmol/kg (Rattus norvegicus [1]): 20%

Structure (SMILES): CC(CN1CCC(CN2CCCCC2)CC1)c1cccc(C(=O)c2ccccc2)c1 (centres undefined)
- inhibition in vivo at 80 µmol/kg (Rattus norvegicus [4]): 90%
- inhibition in vivo at 80 µmol/kg (Rattus norvegicus [21]): 40%

Structure (SMILES): OC(c1ccccc1)c1cccc(CCN2CCCCC2CC2CCCCC2)c1 (centres undefined)
- inhibition in vivo at 20 µmol/kg (Rattus norvegicus [2]): 0%

Structure (SMILES): CC(CN1CCCCC1CC1CCCCC1)c1cccc(C(C)c2ccccc2)c1 (centres undefined)
- inhibition in vivo at 20 µmol/kg (Rattus norvegicus [2]): 0%

Structure (SMILES): Cc1cccc(C(=O)c2cccc(C(C)CN3CCCCC3CC3CCCCC3)c2)c1 (centres undefined)
- inhibition in vivo at 20 µmol/kg (Rattus norvegicus [2]): 0%

Structure (SMILES): Cc1ccc(C(O)c2cccc(C(C)CN3CCCCC3CC3CCCCC3)c2)cc1 (centres undefined)
- inhibition in vivo at 20 µmol/kg (Rattus norvegicus [2]): 0%

Structure (SMILES): CC(CN1CCCCC1)c1cccc(C(=O)c2ccccc2)c1 (centres undefined)
- inhibition in vivo at 80 µmol/kg (Rattus norvegicus [22]): 30%
- inhibition in vivo at 80 µmol/kg (Rattus norvegicus [23]): 40%

Structure (SMILES): COc1ccc(C(O)c2cccc(C(C)CN3CCCCC3CC3CCCCC3)c2)cc1 (centres undefined)
- inhibition in vivo at 20 µmol/kg (Rattus norvegicus [2]): 0%

Structure (SMILES): CC(CN1CCCCC1CC1CCCCC1)c1cccc(C(C)(O)c2ccccc2)c1 (centres undefined)
- inhibition in vivo at 20 µmol/kg (Rattus norvegicus [2]): 0%

Structure (SMILES): CC(CN1CCCCC1CC1CCCCC1)c1cccc(C(N)c2ccccc2)c1 (centres undefined)
- inhibition in vivo at 20 µmol/kg (Rattus norvegicus [7]): 30%
- inhibition in vivo at 80 µmol/kg (Rattus norvegicus [4]): 90%

Structure (SMILES): Cc1ccccc1C(=O)c1cccc(C(C)CN2CCCCC2CC2CCCCC2)c1 (centres undefined)
- inhibition in vivo at 20 µmol/kg (Rattus norvegicus [1]): 20%
